Ec RNAP inh: Escherichia coli RNA polymerase inhibition. P0A8V2. E. coli RNA polymerase, fluorescence transcription assay. inhibition, %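 (tested at 10 µM)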. 62,000 tested, 0.2% active; in the data active = inhibition above about 20%;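 note: 0% = enzyme without compound and 100% = no enzyme blank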
Ecoli tolC: blocks growth of E. coli BW25113 tolC mutant; OD615; growth inhibition, % at 10 µM (by protocol); 65,000 tested, 2.2% active; AID 573;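 active = growth inhibition at or above a cutoff equal to the mean over every tested compound plus 3 SD, cut at about 60% in these data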;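 note: growth measured after 20 h incubation at 37 °C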
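System: E. coli ΔtolC::kan strain BW25113; Buffer or medium: LB broth supplemented with 50 µg/mL kanamycin; Compound: 10 µM final, single dose; Incubation: bacterial growth with compound for 20 h at 37 °C; Signal: A615 absorbance measurement; Evaluation: growth inhibition in percent.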
Hsp90 block: displaces geldanamycin probe from tumor Hsp90; P07900; NCI-N417 lysate Hsp90, Cy3B-geldanamycin FP displacement; inhibition, % at 30 µM; 64,000 tested, 0.35% active; AID 429;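 active = inhibition above 50%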;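 note: 0% = tracer plus lysate wells and 100% = tracer alone without lysate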
MKP-1 inh: blocks human MKP-1 phosphatase activity; inhibition, %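 (compounds tested at a single concentration somewhere between 10 and 100 µM)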; 65,000 tested, 0.15% active; recombinant MKP-1, OMFP hydrolysis fluorescence; P28562;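 active = inhibition above about 50%, limit read from the data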;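 note: 0% = DMSO max control wells and 100% = wells with enzyme stopped by NaOH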
BAP1 inh: human BAP1 deubiquitinase inhibition | calls only at 20 µM | recombinant BAP1, Ub-AMC hydrolysis fluorescence kinetic; active compounds read low | 72,000 tested, 0.48% active;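 active = activity remaining at or below 50% of control, provided the compound also passes the data quality filters; inactive = the rest, including low values that fail the filters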;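 note: 100% = DMSO wells rate and 0% = substrate alone blank rate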
Cdc25B inh: inhibitors of human Cdc25B phosphatase. AID 368. 65,000 tested, 0.1% active. P30305. recombinant Cdc25B, OMFP fluorescence Ex485/Em525. inhibition, %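 (compounds tested at 10 µM final in the well)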; in the data active = inhibition above about 50%
Numbers without * were called inactive; i = inactive; . = no result given; + = active, no number. Hits are enriched below; roughly 2.9% of the tested compounds scored in any of these assays.

SMILES	Ec RNAP inh	Ecoli tolC	Hsp90 block	MKP-1 inh	BAP1 inh	Cdc25B inh
COc1ccc(/C(O)=C2/C(=O)C(=O)N(CCCN(C)C)C2c2cccnc2)cc1 (stereo not drawn)	7	-28	-1	-2	i	-3
N#C/C(C(N)=O)=c1/ccc2c(c1)N1C3=C(CCCC3)CC3CCCCC31N=2 (stereo not drawn)	8	18	44	32	i	-3
CC1CCC2C(C1)c1sc(=O)[nH]c1SC2(C)C (stereo not drawn)	-9	63*	2	-13	i	-11
CC1=C(C(=O)OCC(C)C)C(c2cc3c(cc2Br)OCO3)NC(=O)N1C (stereo not drawn)	4	66*	-5	13	i	-5
CCOC(=O)c1ccc2nc(NC(=O)c3ccc([N+](=O)[O-])cc3)sc2c1	.	.	.	.	i	.
COc1ccccc1NC(=O)c1cc2n(n1)C(C(F)(F)F)CC(c1ccc3c(c1)OCO3)N2 (stereo not drawn)	-2	47	-1	15	.	-4
O=C(/N=C1\NC(=O)C(F)(C(F)(F)F)S1)NC1CCCCC1 (stereo not drawn)	25*	24	-3	4	i	0
COc1ccc(Cn2nnnc2C(c2cc3cccc(C)c3[nH]c2=O)N2CCOCC2)cc1 (stereo not drawn)	-1	-10	-1	7	i	52*
COc1cccc(N2CC(C(=O)Nc3ccc(C(=O)OC(C)C)cc3)CC2=O)c1 (stereo not drawn)	1	62*	-4	17	i	-5
COc1ccccc1NC(=O)c1c(NC(=O)C(C)C)sc2c1CCCC2	.	.	.	.	i	.
CC(C)c1nnc(NC(=O)c2c(O)c3cccc4c3n(c2=O)CC4)s1	-5	100*	0	2	.	-13
CCc1nnc(NC(=O)c2ccc(S(=O)(=O)N3CCCCC3C)cc2)s1 (stereo not drawn)	9	2	1	3	i	-4
COC(=O)C1=C(C)N(C)C(=O)NC1c1ccccc1[N+](=O)[O-] (stereo not drawn)	.	.	.	.	i	.
CCOC(=O)c1sc(-c2ccccc2)cc1NC(=O)c1cc2ccccc2oc1=O	.	.	.	.	i	.
O=C(O)c1cc(-c2ccc(N3C(=O)c4ccccc4C3=O)c(C(=O)O)c2)ccc1N1C(=O)c2ccccc2C1=O	.	.	.	.	i	.
Cn1c(=O)n(CC(=O)O)c2ccccc21	.	.	.	.	i	.
COc1ccc(C(=O)Nc2c3c(nn2-c2ccccc2C)CSC3)cc1	.	.	.	.	i	.
Cc1cccc(C2CN(C)CCc3c2cc(O)c(O)c3Cl)c1 (stereo not drawn)	.	.	69*	.	i	.
CC1(C)CC2CC(C)(CN2C(=O)c2cccs2)C1 (stereo not drawn)	1	10	1	-7	i	-3
CCCc1cc(C(=O)Nc2cccc(Cl)c2)no1	3	98*	0	-5	i	-11
CCCCCOC(=O)c1[nH]c2c(c1C)C(=O)C(C(=O)OC)C(C)C2 (stereo not drawn)	4	75*	-6	32	i	2
CCC1(C)Cc2ccccc2-c2nc3n(c(=O)c21)CCCCC3 (stereo not drawn)	-6	100*	.	6	.	-13
COc1ccc(NS(=O)(=O)c2ccc3oc(Nc4ccc5c(c4)OCCO5)nc3c2)cc1	3	79*	7	28	i	-5
Cc1occc1C(=O)NC1CCCCCC1	1	-14	-7	4	i	-13
CN1CCN(c2c(F)cc3c(=O)c(C(=O)O)cn4c3c2SCC4)CC1	0	100*	-1	-17	i	4
SMILES	Ec RNAP inh	Ecoli tolC	Hsp90 block	MKP-1 inh	BAP1 inh	Cdc25B inh
CC(C)COCC(CN(Cc1ccccc1)c1ccccc1)N1CCCC1 (stereo not drawn)	.	.	64*	.	i	.
Cn1c(=O)n(CCCOc2ccc(Br)cc2)c2ccccc21	6	100*	-2	3	i	-12
CCCSc1nc2c(c(=O)[nH]c(=O)n2C)n1Cc1ccc(Cl)cc1	.	.	.	.	i	.
COc1ccc2c(c1)-c1ccccc1S(=O)(=O)N2C(C)=O	29*	4	-1	-2	i	-3
COc1ccccc1-c1cc(C(=O)NC(C)C)no1	5	-2	3	3	i	-17
O=C(NC1CCCCCCC1)c1ccccc1O	4	83*	-5	2	i	3
Cn1nc(-c2ccc(N3CCOCC3)c(NC(=O)COc3ccccc3)c2)c2ccccc2c1=O	4	65*	2	14	i	-4
O=C(CSc1nnc2scc(-c3ccccc3)n12)Nc1nsc(-c2ccccc2)n1	7	62*	-1	23	i	-1
CCn1cc(C(=O)NCc2ccccn2)c(=O)c2cc(F)c(N3CCN(C)CC3)cc21	9	13	-3	-15	i	2
CCOc1cccc(C2Nc3ccccc3NC3=C2C(=O)CC(c2ccc(Cl)cc2)C3)c1 (stereo not drawn)	.	.	.	.	i	.
CC(=O)Nc1nc2ccccc2n1Cc1ccccc1C	-3	98*	-6	-1	i	-2
Cc1ccc(S(=O)(=O)N=C(CSC(N)=O)Nc2ccccc2C)cc1	.	.	.	.	i	.
COc1ccc(NC(=O)Cn2nnc(-c3ccccc3F)n2)cc1	12	-10	-7	-14	i	-16
CCOC(=O)c1cn(CC)c2cc(N3CCSCC3)c(F)cc2c1=O	4	100*	-2	-5	i	0
CC1(C)CCC2=C(O1)c1ccccc1C(=O)C2=O	.	.	89*	.	i	.
O=C1CC(NCc2ccco2)C(=O)N1CCc1ccccc1 (stereo not drawn)	2	-5	-11	-6	i	53*
COc1ccc([N+](=O)[O-])cc1NC(=O)c1ccc(S(=O)(=O)N(C)c2ccccc2)cc1	.	.	.	.	i	.
O=C(Nc1ccc(-c2nc3ccccc3o2)cc1)c1cccc(Oc2ccccc2)c1	.	.	.	.	i	.
Cc1cc(C(=O)OCc2nnc(-c3ccccc3)o2)c(C)n1-c1ccccc1	7	63*	.	16	.	-14
CCN1C(=O)CSC1=NC1C2CC3CC(C2)CC1C3 (stereo not drawn)	2	88*	.	8	.	-1
CCn1cc(C(=O)NCc2ccccn2)c(=O)c2cc(S(=O)(=O)N3CCCCC3)ccc21	-2	-9	65*	33	i	-2
Cc1nn(-c2ccc(F)cc2)c2sc(C(=O)N3CCCCCC3)cc12	-1	97*	6	0	i	-18
Cc1cc(C)cc(NC2=NC3(CCCCC3)N=C(N)N2)c1	7	7	0	-3	i	-5
CN(C)c1ccc(/C=N/n2ncc3ccccc32)cc1	-2	62*	.	11	.	-5
CN1CCN(c2nc3c(c(=O)n(C)c(=O)n3C)n2Cc2cccc3ccccc23)CC1	9	21	-5	-1	i	0
O=C(c1ccc(COc2ccccc2Cl)o1)N1CCN(c2ccccc2)CC1	9	84*	-2	-1	i	-15
